A short description of data set [1]: Inhibition of Dengue Virus 2 NS2B-NS3 protease using Benzoyl-Nle-Lys-Arg-Arg-AMC as substrate incubated for 3 mins prior to substrate addition by fluorimetric analysis. Further details: species or system dengue virus type 2. The essentials: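 Ki by Dixon plot (1/v vs inhibitor) at 33 and 66 μM substrate. Fluorescence ex 356/em 438 nm; triplicate means.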
Data set [2] can be described thus: Chemical stability after 30 mins in presence of trypsin. The data set is classed as physicochemical. To be noted: isolated protein, 0.5 h. The essentials:
(§1)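 Peptide incubated with trypsin in 0.05 M Tris-HCl pH 7.8, 20 mM CaCl2 at 37 °C, or with cathepsin S in 50 mM NaAc pH 4.5, 25 mM NaCl, 5 mM DTT at room temperature. Digests analysed on HPLC C18 analytical column for remaining intact peptide.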

Data set [3] can be described thus: Inhibition of trypsin using N-benzoyl-DL-arginine-p-nitroanilide as substrate by […] analysis.
A short description of data set [4]: Drug degradation assessed as compound activity lost at 6.7 uM measured every 30 mins of 2.5 hrs in presence of Dengue Virus 2 NS2B-NS3 protease. Type of data set: physicochemical. The conditions noted are these: Dengue virus 2, Dengue virus 2 NS2B-NS3 protease; read-out: Drug degradation.
The nature of data set [5]: Drug degradation assessed as compound activity lost at 3.3 uM measured every 30 mins of 2.5 hrs in presence of Dengue Virus 2 NS2B-NS3 protease. To be noted: Dengue virus 2, Dengue virus 2 NS2B-NS3 protease; read-out: Drug degradation. The data set is classed as physicochemical.
For a further data set, the system named is dengue virus type 2. The data set is described as follows: Inhibition of Dengue Virus 2 NS2B-NS3 protease using Benzoyl-Nle-Lys-Arg-Arg-AMC as substrate at 167 uM incubated for 3 mins prior to substrate addition by fluorimetric analysis. An outline of the steps: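 Enzyme preincubated with inhibitor for 3 min at 37 °C before adding Bz-Nle-Lys-Arg-Arg-AMC substrate. Residual activity read by fluorescence, excitation 356 nm, emission 438 nm. Triplicate measurements averaged.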

Data set [6] can be described thus: Chemical stability assessed as compound remaining after 4 hrs in presence of trypsin. The data set is classed as physicochemical. To be noted: read-out: Stability. The essentials:
as §1

The nature of data set [7]: Chemical stability assessed as compound remaining after 4 hrs in presence of cathepsin S. The data set is classed as physicochemical. An outline of the steps: as §1
Data set [8] is described as follows: Chemical stability at 16. 7 uM measured every 30 mins of 2.5 hrs in presence of Dengue Virus 2 NS2B-NS3 protease. Type of data set: physicochemical.

Calls of active or inactive are those of the source. The rule behind the calls is not given here. Positions of bridges follow the written chain, without caps; N, C: chain ends. Residues, ends and D or L forms follow the SMILES beside them.

The term Ki denotes a measure of affinity in units of concentration, obtained from inhibition or displacement. The low end stands for a stronger hold on the target, the high end for a looser hold on the target. As for `N=C(N)NCCC[C@@H]1NC(=O)[C@H](CCCCN)NC(=O)[C@H](Cc2ccc(O)cc2)NC(=O)CNC(=O)[C@@H](N)CSSC[C@@H](C(=O)O)NC1=O` (H-CGYKRC-OH; disulfide 1-6), the affinity in data set [1], expressed as Ki, was 5 µM.
On to `CC(C)C[C@@H]1NC(=O)[C@H](CCCCN)NC(=O)[C@H](Cc2ccc(O)cc2)NC(=O)CNC(=O)[C@@H]2CSSC[C@H](NC1=O)C(=O)N[C@@H](Cc1cnc[nH]1)C(=O)N1C[C@H](O)C[C@H]1C(=O)N[C@H](C(=O)O)CSSC[C@H](NC(=O)[C@@H](NC(=O)CNC(=O)[C@@H](N)CC(N)=O)C(C)C)C(=O)N2`, for which affinity in data set [1] was put at a Ki of 9 µM.
On to H-CAGKRKSG-OH, for which the Stability result in [2] is reported as “Stable”. The molecule also had a Ki in data set [1] of 42 µM.
`N=C(N)NCCC[C@@H]1NC(=O)C(CCCCN)NC(=O)CNC(=O)[C@@H](N)CSSC[C@@H](C(=O)O)NC(=O)[C@H](CCCNC(=N)N)NC1=O` (single isomer, unassigned): the Ki in [1] amounted to 3.5 µM.
For the molecule `N=C(N)NCCC[C@@H]1NC(=O)C(CCCCN)NC(=O)CNC(=O)[C@@H](N)CSSC[C@@H](C(=O)O)NC(=O)[C@H](CO)NC(=O)[C@H](CCCCN)NC1=O` (single isomer, unassigned), the values for the Ki in [3] and in [1] were > 100 µM and 1.4 µM, respectively. In addition, the metabolised at 2.5 h, 6.7 µM in [4] was 50%. For the same molecule, the metabolised at 2.5 h, 3.3 µM in data set [5] worked out at 50%.
On to `CC(C)C[C@@H]1NC(=O)[C@H](CCCCN)NC(=O)C(Cc2ccc(O)cc2)NC(=O)CNC(=O)[C@@H](N)CSSC[C@@H](C(=O)O)NC1=O` (single isomer, unassigned), for which the Ki in data set [3] is > 100 µM; in data set [1] it was 12.5 µM. The inhibition entry in the data set on dengue virus type 2 was “inactive”.
For the molecule `CC(C)C[C@@H]1NC(=O)CNC(=O)[C@H](Cc2ccc(O)cc2)NC(=O)CNC(=O)[C@@H](N)CSSC[C@@H](C(=O)O)NC1=O` (H-CGYGLC-OH; disulfide 1-6), the Ki in data set [1] was > 100 µM.
As for `CC(C)C[C@@H]1NC(=O)[C@H](CCCCN)NC(=O)[C@H](CCCNC(=N)N)NC(=O)C(CCCCN)NC(=O)CNC(=O)[C@@H](N)CSSC[C@@H](C(=O)O)NC1=O` (single isomer, unassigned), the metabolised at 2.5 h, 6.7 µM in data set [4] is 50%. Besides, the metabolised at 2.5 h, 3.3 µM in data set [5] is 50%. The molecule also showed a Ki in [1] of 2.5 µM.
With `CC(C)C[C@@H]1NC(=O)[C@H](CCCCN)NC(=O)CNC(=O)CNC(=O)[C@@H](N)CSSC[C@@H](C(=O)O)NC1=O` (H-CGGKLC-OH; disulfide 1-6), the Ki in data set [1] turned out to be 15.1 µM.
In [1], `NCCCC[C@@H]1NC(=O)[C@H](Cc2ccc(O)cc2)NC(=O)CNC(=O)[C@@H](N)CSSC[C@@H](C(=O)O)NC(=O)CNC1=O` (H-CGYKGC-OH; disulfide 1-6) displayed a Ki of 12 µM.
With `C[C@@H]1NC(=O)[C@@H](CS)NC(=O)CNC(=O)[C@H](CO)NC(=O)[C@H](CCCCN)NC(=O)[C@H](CCCNC(=N)N)NC(=O)C(CCCCN)NC(=O)CNC1=O` (single isomer, unassigned), the Ki in [3] is > 100 µM; in [1], 2.2 µM. Also, the remaining at 4 h in [6] was determined as 50%. Besides, the Stability entry in [7] is listed as “Stable”. The metabolised at 2.5 h, 3.3 µM in [5] stood at 25%.
For the molecule `C[C@@H]1NC(=O)CNC(=O)[C@H](CO)NC(=O)[C@H](CCCCN)NC(=O)[C@H](CCCNC(=N)N)NC(=O)C(CCCCN)NC(=O)CNC1=O` (single isomer, unassigned), the Stability entry in data set [8] was “Stable”. Moreover, the Ki in data set [1] was 11.3 µM.

These data come from ChEMBL document CHEMBL2163310, “Critical effect of peptide cyclization on the potency of peptide inhibitors against Dengue virus NS2B-NS3 protease” (J Med Chem, 2012).
